ChEMBL document CHEMBL4270554, “Discovery of the cancer cell selective dual acting anti-cancer agent (Z)-2-(1H-indol-3-yl)-3-(isoquinolin-5-yl)acrylonitrile (A131)” (Eur J Med Chem, 2018)
Active and inactive are the calls of the source. No cut-off for these calls is given here.

Experiments:
[1] = Intrinsic clearance in pooled male rat liver microsomes assessed per mg protein at 3 uM preincubated for 5 mins followed by NADPH addition measured after 45 mins by LC-MS/MS method; format: ADME, microsome; details: read-out: CLH
Summary of the method: (§1)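 Pooled female or male rat liver microsomes (0.3 mg protein/mL) with substrate at final 3 μM in 0.1 M phosphate pH 7.4. Pre-incubated 5 min at 37 °C, then started with NADPH (final 1 mM). Sampled at 0–45 min in triplicate, quenched with cold acetonitrile plus internal standard. Parent measured by LC-MS/MS. Midazolam as positive control; no-NADPH negative control.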

hTERT-BJ [2] = test: Inhibition of mitotic progression in human hTERT-BJ cells transformed with hTert, small t, shRNAs against p53 and pRb and H-RasV12-ER assessed as increase in phosphorylated histone H3 (Ser10) level at 5 uM after 24 hrs by immunoblot analysis relative to control; format: functional
Summary of the method: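 Fully transformed BJ fibroblasts (hTert, small t, shRNAs to p53 and pRb, H-RasV12-ER) treated 24 h at 5 μM. Immunoblot protocol as for HeLa. pH3 (Ser10) band intensity expressed as fold of DMSO control; under 2-fold counted as insignificant.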

[3] = Half life in pooled female rat liver microsomes at 3 uM preincubated for 5 mins followed by NADPH addition measured after 45 mins by LC-MS/MS method; format: ADME, microsome
Summary of the method: (§2)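 Pooled female or male rat liver microsomes (0.3 mg protein/mL) with 3 μM substrate in 0.1 M phosphate buffer pH 7.4, pre-incubated 5 min at 37 °C, started with 1 mM NADPH. Samples at 0-45 min quenched in cold acetonitrile with internal standard, analysed by LC-MS/MS. Triplicates; midazolam positive control, no-NADPH negative control.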

hTERT-BJ [4] = test: Induction of autophagy in human hTERT-BJ cells transformed with hTert, small t, shRNAs against p53 and pRb and H-RasV12-ER assessed as increase in LC3-2 to LC3-1 ratio at 5 uM after 24 hrs by immunoblot analysis relative to control; format: functional
Summary of the method: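 Fully transformed BJ fibroblasts (hTert, small t, shRNAs to p53 and pRb, H-RasV12-ER) grown at 37 °C, 5% CO2 in 10% FBS medium; treated 24 h at 5 μM. Triton lysis, 14% SDS-PAGE, LC3 immunoblot; LC3-II/LC3-I band ratio relative to DMSO-treated control, under 2-fold induction deemed insignificant.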

[5] = Intrinsic clearance in pooled female rat liver microsomes assessed per mg protein at 3 uM preincubated for 5 mins followed by NADPH addition measured after 45 mins by LC-MS/MS method; format: ADME, microsome; details: read-out: CLH; summary of the method: as §1
[6] = Half life in pooled male rat liver microsomes at 3 uM preincubated for 5 mins followed by NADPH addition measured after 45 mins by LC-MS/MS method; format: ADME, microsome; summary of the method: as §2
hTERT-BJ [7] = test: Cell cycle arrest in human hTERT-BJ cells transformed with hTert, small t, shRNAs against p53 and pRb and H-RasV12-ER assessed as accumulation at sub-G1 phase at 5 uM after 48 hrs; format: functional, cell-based
Summary of the method: (§3)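 Isogenic normal and fully transformed BJ fibroblasts (hTert, small t, shRNAs to p53 and pRb, H-RasV12-ER) exposed to 5 μM for 48 h. Percentage of cells in sub-G1 phase determined as a cell death measure.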

BJ [8] = test: Cell cycle arrest in human BJ cells assessed as accumulation at sub-G1 phase at 5 uM after 48 hrs; format: cell-based; summary of the method: as §3
HeLa [9] = test: Induction of mitotic arrest in human HeLa cells assessed as formation of disorganized spindles at 15 to 25 uM after 6 hrs by DAPI staining-based immunofluorescence analysis; format: functional, cell-based
HeLa [10] = test: Inhibition of colony formation in human HeLa cells after 7 days by plate colony counting method; format: functional, cell-based
HeLa [11] = test: Induction of autophagy in human HeLa cells assessed as increase in LC3 puncta at 2.5 uM after 6 hrs by DAPI staining-based immunofluorescence microscopy; format: functional, cell-based
Summary of the method: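 HeLa cells exposed to compound or DMSO for 6 h, then immunostained for LC3 with DAPI nuclear counterstain. Puncta formation scored by fluorescence imaging as a read-out of LC3-II.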

BJ [12] = test: Induction of apoptosis in human BJ cells transformed with hTert, small t, shRNAs against p53 and pRb and H-RasV12-ER assessed as activation of caspase-3/7 up to 5 uM after 48 hrs by caspase-Glo 3/7 luminescent assay; format: functional, cell-based
Summary of the method: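 Normal and transformed BJ cells treated 48 h across a concentration series. Caspase-3/7 activity by Caspase-Glo 3/7 luminescence, normalized to viable cell number from MTT. Mean ± S.D., n=3; two-tailed unpaired t tests.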

HeLa [13] = test: Induction of mitotic arrest in human HeLa cells expressing GFP-tagged tubulin assessed as appearance of large vacuole like structures that filled out cytoplasmic area at 2.5 uM after 20 hrs by microscopic method; format: functional, cell-based
Summary of the method: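 HeLa cells stably expressing GFP-tubulin exposed to compound or DMSO for 20 h. Cytoplasmic vacuole-like structures and mitotic arrest examined by high-resolution microscopy.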

HeLa [14] = test: Inhibition of mitotic progression in human HeLa cells assessed as upregulation of phosphorylated histone H3 (Ser10) level after 6 hrs by immunoblot analysis; format: functional, cell-based
Summary of the method: (§4)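 HeLa cells treated 6 h with 0.625–10 μM test agent or chloroquine (1.25–100 μM), or DMSO. Lysis in 1% Triton buffer (pH 8.0) with protease and phosphatase inhibitors, 14% SDS-PAGE, immunoblot for LC3, pH3 (Ser10) and β-actin. Band intensity ratios (LC3-II/LC3-I; pH3) expressed relative to DMSO control.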

HeLa [15] = test: Induction of mitotic arrest in human HeLa cells assessed as formation of misaligned chromosomes at 2.5 uM after 6 hrs by DAPI staining-based immunofluorescence analysis; format: functional, cell-based
HeLa [16] = test: Induction of mitotic arrest in human HeLa cells assessed as formation of misaligned chromosomes at 15 to 25 uM after 6 hrs by DAPI staining-based immunofluorescence analysis; format: functional, cell-based
HeLa [17] = test: Induction of mitotic arrest in human HeLa cells assessed as formation of disorganized spindles at 2.5 uM after 6 hrs by DAPI staining-based immunofluorescence analysis; format: functional, cell-based
HeLa [18] = test: Induction of autophagy in human HeLa cells assessed as increase in LC3-2 levels after 6 hrs by immunoblot analysis; format: functional, cell-based; summary of the method: as §4

| Compound | microsomal CLint at 3 µM [1] [µL/min/mg] | fold change (FC) (hTERT-BJ [2]) | half-life at 3 µM [3] [min] | fold change (FC) (hTERT-BJ [4]) | microsomal CLint at 3 µM [5] [µL/min/mg] | half-life at 3 µM [6] [min] | Activity (hTERT-BJ [7]) | Activity (BJ [8]) | Activity (HeLa [9]) | Activity (HeLa [10]) | Activity (HeLa [11]) | Activity (BJ [12]) | Activity (HeLa [13]) | inhibition (HeLa [14]) | Activity (HeLa [15]) | Activity (HeLa [16]) | Activity (HeLa [17]) | Activity (HeLa [18]) |
| --- | --- | --- | --- | --- | --- | --- | --- | --- | --- | --- | --- | --- | --- | --- | --- | --- | --- | --- |
| N#C/C(=C\c1cccc2cnccc12)c1c[nH]c2ccc(Br)cc12 | 118 | 2.1 | 43.8 | 4 | 53 | 19.6 |  |  |  |  |  |  |  |  |  |  |  |  |
| COCCOc1ccc2[nH]cc(/C(C#N)=C/c3cccc4cnccc34)c2c1 |  | 1.6 |  | 3.2 |  |  | inactive | Non-Toxic |  |  |  |  |  |  |  |  |  |  |
| COc1ccc2[nH]cc(/C(C#N)=C/c3cccc4cnccc34)c2c1 | 106 | 3 | 33.4 | 3.2 | 66 | 21.8 |  |  |  |  |  |  |  |  |  |  |  |  |
| N#C/C(=C\c1cccc2cnccc12)c1c[nH]c2ccccc12 |  |  |  |  |  |  | Active |  | Active | Dose-dependent effect | Active | Active | Active | Dose-dependent effect | Active | Active | Active | Dose-dependent effect |
